Results taken from ChEMBL document CHEMBL1287642, “Synthesis, antiviral activity and cytotoxicity evaluation of Schiff bases of some 2-phenyl quinazoline-4(3)H-ones” (Eur J Med Chem, 2010).
Converted amounts (≈) assume the structure as drawn.

Columns and labels:
[1] = Cytotoxicity against human HEL cells assessed as minimum concentration required to cause microscopically detectable alteration after 2 days; assay type: cell-based; details: read-out: Activity
Felid alphaherpesvirus 1 = assay: Antiviral activity against Feline herpes virus infected in cat CRFK cells assessed as protection against virus-induced cytopathogenicity after 2 days by MTS assay; assay type: functional, organism-based; details: Felid alphaherpesvirus 1, CRFK, 48 h
[2] = test system: Mammalian orthoreovirus 1; assay: Antiviral activity against Reovirus-1 infected in african green monkey Vero cells assessed as protection against virus-induced cytopathogenicity after 2 days; assay type: functional, organism-based; details: Mammalian orthoreovirus 1, Vero, 48 h
Human respirovirus 3 = assay: Antiviral activity against Para influenza-3 virus infected in african green monkey Vero cells assessed as protection against virus-induced cytopathogenicity after 2 days; assay type: functional, organism-based; details: Human respirovirus 3, Vero, 48 h
[3] = Cytotoxicity against human HeLa cells assessed as minimum concentration required to cause microscopically detectable alteration after 2 days; assay type: cell-based; details: read-out: Activity
Influenza A virus [4] = assay: Antiviral activity against influenza A virus H1N1 infected in MDCK cells assessed as cell viability at 100 ug/ml after 2 days by MTS assay; assay type: functional, organism-based
[5] = test system: Vesicular stomatitis virus; assay: Antiviral activity against Vesicular stomatitis virus infected in human HeLa cells assessed as protection against virus-induced cytopathogenicity after 2 days; assay type: functional, organism-based; details: 48 h
[6] = Cytotoxicity against african green monkey Vero cells assessed as minimum concentration required to cause microscopically detectable alteration after 2 days; assay type: cell-based; details: chlorocebus sabaeus, read-out: Activity
Human alphaherpesvirus 1 [7] = assay: Antiviral activity against acyclovir-resistant TK deficient Herpes simplex virus-1 KOS infected in human HEL cells assessed as protection against virus-induced cytopathogenicity after 2 days; assay type: functional, organism-based; details: Human alphaherpesvirus 1, KOS, 48 h
Influenza A virus [8] = assay: Antiviral activity against Influenza A virus H3N2 infected in MDCK cells assessed as protection against virus-induced cytopathogenicity at 100 ug/ml after 2 days; assay type: functional, organism-based
In short: (§1)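 Infected MDCK cells were treated. […] N.A. means not active at the highest concentration tested or at a subtoxic concentration.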

Influenza A virus [9] = assay: Antiviral activity against influenza A virus H1N1 infected in MDCK cells assessed as protection against virus-induced cytopathogenicity at 100 ug/ml after 2 days; assay type: functional, organism-based; in short: as §1
Influenza B virus [10] = assay: Antiviral activity against influenza B virus infected in MDCK cells assessed as protection against virus-induced cytopathogenicity at 100 ug/ml after 2 days; assay type: functional, organism-based; in short: as §1
Influenza B virus [11] = assay: Antiviral activity against influenza B virus infected in MDCK cells assessed as cell viability at 100 ug/ml after 2 days by MTS assay; assay type: functional, organism-based
Coxsackievirus B4 [12] = assay: Antiviral activity against Coxsackie virus B4 infected in african green monkey Vero cells assessed as protection against virus-induced cytopathogenicity after 2 days; assay type: functional, organism-based; details: Enterovirus B, 48 h
Influenza A virus [13] = assay: Antiviral activity against Influenza A virus H3N2 infected in MDCK cells assessed as cell viability at 100 ug/ml after 2 days by MTS assay; assay type: functional, organism-based
Sindbis virus = assay: Antiviral activity against Sindbis virus infected in african green monkey Vero cells assessed as protection against virus-induced cytopathogenicity after 2 days; assay type: functional, organism-based; details: 48 h
Human alphaherpesvirus 1 [14] = assay: Antiviral activity against Herpes simplex virus-1 KOS infected in human HEL cells assessed as protection against virus-induced cytopathogenicity after 2 days; assay type: functional, organism-based; details: Human alphaherpesvirus 1, KOS, 48 h
Human alphaherpesvirus 2 = assay: Antiviral activity against Herpes simplex virus-2 G infected in human HEL cells assessed as protection against virus-induced cytopathogenicity after 2 days; assay type: functional, organism-based; details: Human alphaherpesvirus 2, strain G, 48 h
[15] = Cytotoxicity against MDCK cells assessed as minimum concentration required to cause microscopically detectable alteration after 2 days; assay type: cell-based, Canis lupus familiaris; details: dog, read-out: Activity
Punta Toro virus = assay: Antiviral activity against Punta Toro virus infected in african green monkey Vero cells assessed as protection against virus-induced cytopathogenicity after 2 days; assay type: functional, organism-based; details: 48 h
[16] = test system: Respiratory syncytial virus; assay: Antiviral activity against Respiratory syncytial virus infected in human HeLa cells assessed as protection against virus-induced cytopathogenicity after 2 days; assay type: functional, organism-based; details: 48 h
MDCK = assay: Cytotoxicity against MDCK cells by MTS assay; assay type: cell-based, Canis lupus familiaris; details: dog, mdck
In short: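 In Madin Darby canine kidney cells, the 50% cytotoxic concentration was derived from cell viability measured by the colorimetric formazan-based MTS assay.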

[17] = test system: Feline infectious peritonitis virus; assay: Antiviral activity against Feline coronavirus FIPV infected in cat CRFK cells assessed as protection against virus-induced cytopathogenicity after 2 days by MTS assay; assay type: functional, cell-based; details: Alphacoronavirus 1, CRFK, 48 h
Coxsackievirus B4 [18] = assay: Antiviral activity against Coxsackie virus B4 infected in human HeLa cells assessed as protection against virus-induced cytopathogenicity after 2 days; assay type: functional, organism-based; details: Enterovirus B, 48 h
[19] = Cytotoxicity against cat CRFK cells by MTS assay; assay type: cell-based, Felis catus
In short: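 In uninfected CRFK cells, the 50% cytotoxic concentration was derived from cell viability measured by the colorimetric formazan-based MTS assay.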

[20] = test system: Vesicular stomatitis virus; assay: Antiviral activity against Vesicular stomatitis virus infected in human HEL cells assessed as protection against virus-induced cytopathogenicity after 2 days; assay type: functional, organism-based; details: 48 h

SMILES	MCC at 48 h [1] [µg/mL]	EC50 (Felid alphaherpesvirus 1) [µg/mL]	EC50 [2] [µg/mL]	EC50 (Human respirovirus 3) [µg/mL]	MCC at 48 h [3] [µg/mL]	EC50 (Influenza A virus [4])	EC50 [5] [µg/mL]	MCC at 48 h [6] [µg/mL]	EC50 (Human alphaherpesvirus 1 [7]) [µg/mL]	EC50 (Influenza A virus [8])	EC50 (Influenza A virus [9])	EC50 (Influenza B virus [10])	EC50 (Influenza B virus [11])	EC50 (Coxsackievirus B4 [12]) [µg/mL]	EC50 (Influenza A virus [13])	EC50 (Sindbis virus) [µg/mL]	EC50 (Human alphaherpesvirus 1 [14]) [µg/mL]	EC50 (Human alphaherpesvirus 2) [µg/mL]	EC50 [17] [µg/mL]	EC50 [20] [µg/mL]	further results
C/C(=N\n1c(-c2ccccc2)nc2ccccc2c1=O)c1ccc(Cl)cc1	100	> 100	> 20	> 20	100	Not Active	> 20	100	> 20	Not Active	Not Active	Not Active	Not Active	> 20	Not Active	–	–	–	–	–	–
C/C(=N\n1c(-c2ccccc2)nc2ccccc2c1=O)c1ccc(O)cc1	> 100	> 100	> 100	> 100	> 100	Not Active	> 100	100	> 100	Not Active	Not Active	Not Active	Not Active	> 100	Not Active	> 100	> 100	> 100	> 100	> 100	MCC at 48 h [15]: > 100 µg/mL; EC50 (Punta Toro virus): > 100 µg/mL; EC50 [16]: > 100 µg/mL; CC50 (MDCK): > 100 µg/mL; EC50 (Coxsackievirus B4 [18]): > 100 µg/mL; CC50 ([19]; crfk): > 100 µg/mL
COc1ccc(/C=N/n2c(-c3ccccc3)nc3ccccc3c2=O)cc1O	100	> 20	> 20	> 20	20	Not Active	> 4	100	> 20	Not Active	Not Active	Not Active	Not Active	> 20	Not Active	> 20	> 20	> 20	> 20	> 20	MCC at 48 h [15]: 20 µg/mL; EC50 (Punta Toro virus): > 20 µg/mL; EC50 [16]: > 4 µg/mL; CC50 (MDCK): 47.4 µg/mL (≈ 128 µM); EC50 (Coxsackievirus B4 [18]): > 4 µg/mL; CC50 ([19]; crfk): 42.7 µg/mL (≈ 115 µM)
O=c1c2ccccc2nc(-c2ccccc2)n1/N=C/c1cccc([N+](=O)[O-])c1	≥ 20	> 4	> 4	> 4	20	Not Active	> 4	20	> 20	Not Active	Not Active	Not Active	Not Active	> 4	Not Active	> 4	> 20	> 20	> 4	> 20	MCC at 48 h [15]: 20 µg/mL; EC50 (Punta Toro virus): > 4 µg/mL; EC50 [16]: > 4 µg/mL; CC50 (MDCK): > 100 µg/mL; EC50 (Coxsackievirus B4 [18]): > 4 µg/mL; CC50 ([19]; crfk): 13.8 µg/mL (≈ 37.3 µM)
O=c1[nH]c(=O)n([C@H]2C[C@H](O)[C@@H](CO)O2)cc1/C=C/Br [BRIVUDINE]	> 250	–	–	–	–	–	–	–	–	–	–	–	–	–	–	–	–	50 (≈ 150 µM)	–	> 250	–
Nc1nc2c(ncn2COC(CO)CO)c(=O)[nH]1 [GANCICLOVIR]	> 100	0.8 (≈ 3.13 µM)	–	–	–	–	–	–	2 (≈ 7.84 µM)	–	–	–	–	–	–	–	0.05 (≈ 0.196 µM)	0.07 (≈ 0.274 µM)	> 100	> 100	CC50 ([19]; CRFK cells, read-out: CC50): > 100 µg/mL
O=c1c2ccccc2nc(-c2ccccc2)n1/N=C/c1ccc(O)cc1	100	> 20	> 20	> 20	100	Not Active	> 20	100	> 20	Not Active	Not Active	Not Active	Not Active	> 20	Not Active	> 20	> 20	> 20	> 20	> 20	MCC at 48 h [15]: 20 µg/mL; EC50 (Punta Toro virus): > 20 µg/mL; EC50 [16]: > 20 µg/mL; CC50 (MDCK): 10.2 µg/mL (≈ 29.9 µM); EC50 (Coxsackievirus B4 [18]): > 20 µg/mL; CC50 ([19]; crfk): 59.5 µg/mL (≈ 174 µM)
CC(=O)N[C@H]1[C@H](OOP(=O)(O)OP(=O)(O)OC[C@H]2O[C@@H](n3ccc(=O)[nH]c3=O)[C@H](O)[C@@H]2O)O[C@H](CO)[C@@H](O)[C@@H]1O[C@](C)(OP(=O)(O)O)C(=O)O	–	53.1 (≈ 67.1 µM)	–	–	–	–	–	–	–	–	–	–	–	–	–	–	–	–	11.7 (≈ 14.8 µM)	–	CC50 ([19]; CRFK cells, read-out: CC50): > 100 µg/mL
O=c1c2ccccc2nc(-c2ccccc2)n1/N=C/c1ccc(Cl)cc1	100	> 20	> 4	> 4	20	Not Active	> 4	20	> 20	Not Active	Not Active	Not Active	Not Active	> 4	Not Active	> 4	> 20	> 20	> 20	> 20	MCC at 48 h [15]: 20 µg/mL; EC50 (Punta Toro virus): > 4 µg/mL; EC50 [16]: > 4 µg/mL; CC50 (MDCK): 76.4 µg/mL (≈ 212 µM); EC50 (Coxsackievirus B4 [18]): > 4 µg/mL; CC50 ([19]; crfk): 42.2 µg/mL (≈ 117 µM)
N=C(N)NCCC[C@H](N)C(=O)O [ARGININE]	–	1.6 (≈ 9.18 µM)	–	–	–	–	–	–	–	–	–	–	–	–	–	–	–	–	2.6 (≈ 14.9 µM)	–	CC50 ([19]; CRFK cells, read-out: CC50): > 100 µg/mL
NC(=O)c1ncn([C@@H]2O[C@H](CO)[C@@H](O)[C@H]2O)n1 [RIBAVIRIN]	> 250	–	> 250	–	> 250	–	22 (≈ 90.1 µM)	> 250	> 250	–	–	–	–	> 250	–	> 250	> 250	> 250	–	–	MCC at 48 h [15]: > 100 µg/mL; EC50 [16]: 22 µg/mL (≈ 90.1 µM)
Nc1ncnc2c1ncn2C[C@H](O)CO [(S)-DHPA]	–	–	> 250	> 250	> 250	–	> 250	> 250	–	–	–	–	–	> 250	–	> 250	–	–	–	–	EC50 (Punta Toro virus): > 250 µg/mL; EC50 [16]: > 250 µg/mL; EC50 (Coxsackievirus B4 [18]): > 250 µg/mL
CN(C)c1ccc(/C=N/n2c(-c3ccccc3)nc3ccccc3c2=O)cc1	–	> 100	> 20	> 20	–	Not Active	–	–	> 20	Not Active	Not Active	Not Active	Not Active	–	Not Active	–	–	–	–	> 20	EC50 (Coxsackievirus B4 [18]): > 20 µg/mL
Nc1ccn(C[C@@H](CO)OCP(=O)(O)O)c(=O)n1.O.O [CIDOFOVIR]	> 250	–	–	–	–	–	–	–	–	–	–	–	–	–	–	–	–	–	–	> 250	–
C/C(=N\n1c(-c2ccccc2)nc2ccccc2c1=O)c1ccccc1	> 100	> 0.8	> 20	> 20	> 100	Not Active	> 100	100	> 100	Not Active	Not Active	Not Active	Not Active	> 20	Not Active	> 20	> 100	> 100	> 0.8	> 100	MCC at 48 h [15]: 100 µg/mL; EC50 (Punta Toro virus): > 20 µg/mL; EC50 [16]: > 100 µg/mL; CC50 (MDCK): > 100 µg/mL; EC50 (Coxsackievirus B4 [18]): > 100 µg/mL; CC50 ([19]; crfk): 2.6 µg/mL (≈ 7.66 µM)
